# ChEMBL document CHEMBL3271953, “Bridged aminotetralins. 4. Resolution of potent analgesics of the bridged aminotetralin type” (J Med Chem, 1976)
# Activity calls are given as the source filed them.
# How the values were obtained:
# Rattus norvegicus [1] = assay: Analgesic activity in ip dosed Charles River rat by tail flick test; type: functional
# Outline: (§1)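 D'Amour-Smith rat tail-flick test. Compounds were given ip, im or po, and analgesic ED50 was derived. Doses are expressed as mg of base per kg and given as the hydrochloride or hydrobromide salt or as the free base. Some ED50s rest on two doses only.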
# Rhesus monkey [2] = assay: Analgesic activity in po dosed monkey assessed as increase in shock threshold; type: functional, organism-based; details: Macaca mulatta
# Rhesus monkey [3] = assay: Analgesic activity in monkey assessed as increase in shock threshold at 0.06 mg/kg, im; type: functional, organism-based; design: dose 0.06 mg/kg; details: Macaca mulatta
# Rhesus monkey [4] = assay: Narcotic antagonism activity in morphine-dependent rhesus monkey assessed as precipitation of withdrawal symptoms at 0.5 to 1 mg/kg, im; type: functional, organism-based; details: Macaca mulatta
# Rhesus monkey [5] = assay: Narcotic antagonism activity in morphine-dependent rhesus monkey assessed as precipitation of withdrawal symptoms at 1 mg/kg, im measured for 10 hrs; type: functional, organism-based; design: dose 1 mg/kg; details: Macaca mulatta
# Rattus norvegicus [6] = assay: Analgesic activity in im dosed Charles River rat by tail flick test; type: functional; outline: as §1
# Rattus norvegicus [7] = assay: Analgesic activity in po dosed Charles River rat by tail flick test; type: functional; outline: as §1
# Rattus norvegicus [8] = organism: Rattus norvegicus; assay: Ratio of morphine ED50 to compound ED50 for analgesic activity in Charles River rat by tail flick test; type: functional
# Rattus norvegicus [9] = assay: Analgesic activity in Charles River rat at 20 mg/kg, po by tail flick test; type: functional, organism-based; design: dose 20 mg/kg
# [10] = Acute toxicity in po dosed rat; type: organism-based; details: in vivo
# Outline: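 Acute toxicity in rats after oral dosing, expressed as an LD50 in mg/kg.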
# Rattus norvegicus [11] = assay: Ratio of morphine ED50 to compound ED50 for analgesic activity in po dosed Charles River rat by tail flick test; type: functional
# [12] = Rattus norvegicus, Charles River, Tail, ip, read-out: ED50
# [13] = Rattus norvegicus, Charles River, Tail, im, read-out: ED50
# [14] = Rattus norvegicus, Charles River, Tail, po, read-out: ED50
SMILES,ED50 (Rattus norvegicus [1]),ED50 (Rattus norvegicus [7]),ED50 (Rattus norvegicus [6]),other results
COc1ccc2c(c1)[C@@]1(C)CCCCCC(C2)[C@@H]1N.Cl (stereo in doubt; (+)-5),>25 mg/kg,,,
C[C@@]12CCCCCC(Cc3ccc(O)cc31)[C@@H]2N (stereo in doubt; (-)-6),,,,Activity (Rhesus monkey [2]): Dose-dependent effect; Activity (Rhesus monkey [3]): Active; Activity (Rhesus monkey [4]): Active; Activity (Rhesus monkey [5]): Active
C[C@@]12CCCCCC(Cc3ccc(OC(=O)C4CC4)cc31)[C@@H]2N.Cl,,,,ED50 (Rattus norvegicus [1]; [12]): 1.5 mg/kg; ED50 (Rattus norvegicus [6]; [13]): 0.45 mg/kg
Br.C[C@@]12CCCCCC(Cc3ccc(O)cc31)[C@@H]2N (mixture of isomers),1.11 mg/kg,10 mg/kg,0.45 mg/kg,
CC[C@@]12CC/C=C\CC(Cc3ccc(OC)cc31)[C@@H]2N.Cl (mixture of isomers),4.2 mg/kg,,,
COc1ccc2c(c1)[C@@]1(C)CCCCCC(C2)[C@@H]1N.Cl (mixture of isomers),4.88 mg/kg,,,
CC[C@@]12CCCCCC(Cc3ccc(OC)cc31)[C@@H]2N.Cl (stereo in doubt; (-)-1),3.3 mg/kg,7.5 mg/kg,3.5 mg/kg,
CC[C@@]12CC/C=C\CC(Cc3ccc(OC)cc31)[C@@H]2N.Cl (stereo in doubt; (+)-3),,,,ED50 (Rattus norvegicus [1]; [12]): 3.75 mg/kg; ED50 (Rattus norvegicus [6]; [13]): 12.5 mg/kg
CC[C@@]12CC/C=C\CC(Cc3ccc(O)cc31)[C@@H]2N.Cl (stereo in doubt; (-)-4),9 mg/kg,,4 mg/kg,
Br.C[C@@]12CCCCCC(Cc3ccc(O)cc31)[C@@H]2N (stereo in doubt; (+)-6),>100 mg/kg,,95 mg/kg,
CC[C@@]12CC/C=C\CC(Cc3ccc(O)cc31)[C@@H]2N.Cl (stereo in doubt; (+)-4),0.8 mg/kg,,0.195 mg/kg,Ratio ED50 (Rattus norvegicus [8]): <=15; ED50 (Rattus norvegicus [7]; [14]): 5 mg/kg
CC[C@@]12CCCCCC(Cc3ccc(OC)cc31)[C@@H]2N.Cl (mixture of isomers),3.5 mg/kg,,12 mg/kg,
CC[C@@]12CCCCCC(Cc3ccc(OC)cc31)[C@@H]2N (mixture of isomers),,,,Activity (Rattus norvegicus [9]): Active
CC[C@@]12CC/C=C\CC(Cc3ccc(O)cc31)[C@@H]2N.Cl (mixture of isomers),1.75 mg/kg,,,
CN1CC[C@]23c4c5ccc(O)c4O[C@H]2[C@@H](O)C=C[C@H]3[C@H]1C5 [MORPHINE],,,,ED50 (Rattus norvegicus [1]; [12]): 4.43 mg/kg; ED50 (Rattus norvegicus [7]; [14]): 15.9 mg/kg; ED50 (Rattus norvegicus [6]; [13]): 1.57 mg/kg
CC[C@@]12CC/C=C\CC(Cc3ccc(OC)cc31)[C@@H]2N.Cl (stereo in doubt; (-)-3),>6.25 mg/kg,,,
Br.C[C@@]12CCCCCC(Cc3ccc(O)cc31)[C@@H]2N (stereo in doubt; (-)-6),0.53 mg/kg,2.05 mg/kg,0.12 mg/kg,Ratio ED50 (Rattus norvegicus [8]): <=15; LD50 [10]: 200 mg/kg; Ratio ED50 (Rattus norvegicus [11]): 8
CC[C@@]12CCCCCC(Cc3ccc(O)cc31)[C@@H]2N (mixture of isomers),3.7 mg/kg,10 mg/kg,0.25 mg/kg,
CC[C@@]12CCCCCC(Cc3ccc(O)cc31)[C@@H]2N (stereo in doubt; (-)-2),0.5 mg/kg,3.5 mg/kg,0.1 mg/kg,Ratio ED50 (Rattus norvegicus [8]): <=15
CC[C@@]12CCCCCC(Cc3ccc(O)cc31)[C@@H]2N (stereo in doubt; (+)-2),7.5 mg/kg,80 mg/kg,2 mg/kg,
COc1ccc2c(c1)[C@@]1(C)CCCCCC(C2)[C@@H]1N.Cl (stereo in doubt; (-)-5),2 mg/kg,,,ED50 (Rattus norvegicus [7]; [14]): 3.5 mg/kg; ED50 (Rattus norvegicus [6]; [13]): 4.5 mg/kg
CC[C@@]12CCCCCC(Cc3ccc(OC)cc31)[C@@H]2N.Cl (stereo in doubt; (+)-1),10 mg/kg,30 mg/kg,10 mg/kg,
